In paper PMC4408243 (Biochimica et biophysica acta, 2015):
Residue numbers refer to the chain shown, from its start. Values joined by “and” are separate entries in the source; they are usually repeats but may differ in a detail not shown here. Equal entries are not always repeated. Marks after values point to notes of the source that are not given here. Values belong to the molecule of their own block, whether it stands above or below them.

Experiments:
[1] = target: T1, human WT FABP1 T94T (Homo sapiens, UniProt P07148); test: NBD-cholesterol fluorescence binding assay
T1 sequence (P07148 1-127): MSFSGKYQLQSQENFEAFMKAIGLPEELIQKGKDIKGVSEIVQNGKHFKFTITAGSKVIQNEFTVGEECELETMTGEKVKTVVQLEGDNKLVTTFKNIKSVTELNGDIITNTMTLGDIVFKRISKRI
Procedure, shortened: (§1)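 Recombinant FABP1 was titrated into NBD-cholesterol held at 20 nM, below its critical micellar concentration; human proteins ran 0–3.6 μM. Excitation was 490 nm and emission spectra were taken at 515–600 nm, 24°C. Emission maxima came from spectral analysis. Kd and Bmax were obtained by fitting the binding curve to a hyperbola. Data are mean ± SE, n = 3–5.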

[2] = target: T2, rat FABP1 (Rattus norvegicus, UniProt P02692); test: NBD-cholesterol fluorescence binding assay
T2 sequence (P02692 1-127): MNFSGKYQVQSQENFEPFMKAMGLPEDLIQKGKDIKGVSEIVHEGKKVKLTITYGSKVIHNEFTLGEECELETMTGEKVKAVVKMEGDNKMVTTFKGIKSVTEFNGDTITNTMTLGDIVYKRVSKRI
Procedure, shortened: as §1

[3] = target: T3, human FABP1 T94A variant (Homo sapiens, UniProt P07148, T94A); test: NBD-cholesterol fluorescence binding assay
T3 sequence (P07148 1-127 T94A): T1 sequence (P07148 1-127) with T94A
Procedure, shortened: as §1

[4] = target: T2, rat FABP1; test: Isothermal titration calorimetry; type: binding
[5] = target: T4, human T94A variant FABP1 (Homo sapiens, UniProt P07148, T94A); test: Isothermal titration calorimetry; type: binding
T4 sequence (P07148 1-127 T94A): T1 sequence (P07148 1-127) with T94A

[6] = aqueous; cited from earlier work
[7] = target: T5, human WT FABP1 (Homo sapiens, UniProt P07148); test: Isothermal titration calorimetry; type: binding
T5 sequence (P07148 1-127): T1 sequence (P07148 1-127)

[8] = NBD-cholesterol 20nM bound to protein, excitation 490 nm, 24°C
[9] = NBD-cholesterol 20nM, FABP1 0–3.6 μM, hyperbola fit
[10] = NBD-cholesterol 20nM, FABP1 0–3.6 μM, hyperbola fit, 24°C

Emission max [1, 8]: 544 nm and 543.9 ± 0.5 ^d nm | Bmax (fluorescence intensity at saturation) [1, 9]: 72.4 ± 7.7 A.U. | Kd [1, 10]: 1770 ± 430 nM | blue shift of emission maximum, bound versus aqueous buffer ([1]; normalized spectra): ~21 nm | Emission max [2, 8]: 540.7 ± 0.7 nm | Bmax (fluorescence intensity at saturation) [2, 9]: 68.2 ± 7.1 A.U. | Kd [2, 10]: 480 ± 120 nM | fold higher affinity for NBD-cholesterol than WT [3]: more than 3 fold | fold lower Kd than WT FABP1 T94T [3]: 3.5 fold | maximal fluorescence intensity lower than when bound to WT FABP1 T94T [3]: ~40% | shift of maximum emission, T94A variant compared to WT FABP1 T94T [3]: 5 nm | Emission max [3, 8]: 549 nm and 548.9 ± 1.0 ^d, ^e nm | Bmax (fluorescence intensity at saturation) [3, 9]: 43.4 ± 3.3 ^d, ^e A.U. | Kd [3, 10]: 510 ± 150 nM
Compound: C[C@H](CNc1ccc([N+](=O)[O-])c2nonc12)[C@H]1CC[C@H]2[C@@H]3CC=C4C[C@@H](O)CC[C@]4(C)[C@H]3CC[C@]12C [NBD-cholesterol, 22-(N-(7-nitrobenz-2-oxa-1,3-diazol-4-yl)-amino)-23, 24-bisnor-5-cholen-3β-ol]

Kd [4]: 600 ± 200 nM | TΔS ([4]; ITC, 25 °C, pH 8.0): 5.98 ± 0.72 kcal/mol | n, binding stoichiometry ([4]; ITC, 25 °C, pH 8.0): 0.9 ± 0.1 mol/mol | ΔG, Gibbs free energy change ([4]; ITC, 25 °C, pH 8.0): -9.8 ± 0.48 kcal/mol | ΔH, enthalpy change ([4]; ITC, 25 °C, pH 8.0): -3.59 ± 0.24 kcal/mol | Kd [5]: 500 ± 100 nM | TΔS ([5]; ITC, 25 °C, pH 8.0): 5.26 ± 0.24 kcal/mol | n, binding stoichiometry ([5]; ITC, 25 °C, pH 8.0): 0.7 ± 0.2 mol/mol | ΔG, Gibbs free energy change ([5]; ITC, 25 °C, pH 8.0): -10.8 ± 0.72 kcal/mol | ΔH, enthalpy change ([5]; ITC, 25 °C, pH 8.0): −23 ± 4 ^b kJ/mol | fold higher cholesterol-binding affinity than WT FABP1 T94T ([5]; NBD-cholesterol fluorescence and cholesterol ITC binding assays): 3 fold | Kd [7]: 1300 ± 400 nM | TΔS ([7]; ITC, 25 °C, pH 8.0): 5.02 ± 0.48 kcal/mol | n, binding stoichiometry ([7]; ITC, 25 °C, pH 8.0): 0.8 ± 0.2 mol/mol | ΔG, Gibbs free energy change ([7]; ITC, 25 °C, pH 8.0): -9.08 ± 0.72 kcal/mol | ΔH, enthalpy change ([7]; ITC, 25 °C, pH 8.0): -4.06 ± 0.48 kcal/mol
Compound: CC(C)CCC[C@@H](C)[C@H]1CC[C@H]2[C@@H]3CC=C4C[C@@H](O)CC[C@]4(C)[C@H]3CC[C@]12C [cholesterol]
critical micellar concentration [6]: ~30 nM
